These results are taken from ChEMBL document CHEMBL3351998, “Discovery of potent and specific dihydroisoxazole inhibitors of human transglutaminase 2” (J Med Chem, 2014).

SMILES strings stand for the structures.

The target in data set [1] is T1, Protein-glutamine gamma-glutamyltransferase (Homo sapiens) (UniProt P21980).
T1 sequence (whole entry): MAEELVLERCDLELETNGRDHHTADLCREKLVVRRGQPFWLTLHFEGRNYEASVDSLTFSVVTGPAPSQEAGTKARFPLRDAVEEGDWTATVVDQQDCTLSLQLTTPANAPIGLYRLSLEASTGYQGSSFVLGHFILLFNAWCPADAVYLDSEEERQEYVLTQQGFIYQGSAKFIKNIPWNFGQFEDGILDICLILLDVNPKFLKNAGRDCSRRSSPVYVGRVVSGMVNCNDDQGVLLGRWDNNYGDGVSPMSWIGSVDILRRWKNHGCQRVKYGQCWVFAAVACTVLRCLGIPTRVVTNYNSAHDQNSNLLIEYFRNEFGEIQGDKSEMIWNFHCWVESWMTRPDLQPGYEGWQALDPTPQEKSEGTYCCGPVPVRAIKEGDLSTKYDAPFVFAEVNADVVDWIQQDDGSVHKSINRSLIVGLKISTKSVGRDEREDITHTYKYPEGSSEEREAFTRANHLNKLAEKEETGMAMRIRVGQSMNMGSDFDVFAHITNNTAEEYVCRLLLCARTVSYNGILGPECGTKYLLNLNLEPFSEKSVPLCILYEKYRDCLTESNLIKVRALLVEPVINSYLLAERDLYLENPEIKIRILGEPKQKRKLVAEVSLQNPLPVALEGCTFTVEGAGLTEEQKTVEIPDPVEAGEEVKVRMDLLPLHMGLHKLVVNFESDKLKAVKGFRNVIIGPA
Kind of data set: Inhibition of human transglutaminase 2 using ((benzyloxy)carbony l)-L-glutaminylglycine peptide substrate assessed as Kinh/Ki ratio by GDH coupled assay. Summed up: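 Human TG2 (V224G variant) or codon-optimized murine TG2, E. coli-expressed, final ~0.34 and 0.22 μM respectively. Buffer: 200 mM MOPS pH 7.2, 5 mM CaCl2, 10 mM α-ketoglutarate, 300 μM NADH, 36 U/mL bovine GDH. Z-Gln-Gly at 10/20 mM. Inhibitors typically at 100/33.3/11.1/3.7 μM, 1% DMSO, added after ≥5 min pre-equilibration. A340 progress curves fitted to exponential decay; kinh/Ki from irreversible inhibition model.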

For data set [2], the target named is T2, Protein-glutamine gamma-glutamyltransferase K (Homo sapiens) (UniProt P22735).
T2 sequence (whole entry): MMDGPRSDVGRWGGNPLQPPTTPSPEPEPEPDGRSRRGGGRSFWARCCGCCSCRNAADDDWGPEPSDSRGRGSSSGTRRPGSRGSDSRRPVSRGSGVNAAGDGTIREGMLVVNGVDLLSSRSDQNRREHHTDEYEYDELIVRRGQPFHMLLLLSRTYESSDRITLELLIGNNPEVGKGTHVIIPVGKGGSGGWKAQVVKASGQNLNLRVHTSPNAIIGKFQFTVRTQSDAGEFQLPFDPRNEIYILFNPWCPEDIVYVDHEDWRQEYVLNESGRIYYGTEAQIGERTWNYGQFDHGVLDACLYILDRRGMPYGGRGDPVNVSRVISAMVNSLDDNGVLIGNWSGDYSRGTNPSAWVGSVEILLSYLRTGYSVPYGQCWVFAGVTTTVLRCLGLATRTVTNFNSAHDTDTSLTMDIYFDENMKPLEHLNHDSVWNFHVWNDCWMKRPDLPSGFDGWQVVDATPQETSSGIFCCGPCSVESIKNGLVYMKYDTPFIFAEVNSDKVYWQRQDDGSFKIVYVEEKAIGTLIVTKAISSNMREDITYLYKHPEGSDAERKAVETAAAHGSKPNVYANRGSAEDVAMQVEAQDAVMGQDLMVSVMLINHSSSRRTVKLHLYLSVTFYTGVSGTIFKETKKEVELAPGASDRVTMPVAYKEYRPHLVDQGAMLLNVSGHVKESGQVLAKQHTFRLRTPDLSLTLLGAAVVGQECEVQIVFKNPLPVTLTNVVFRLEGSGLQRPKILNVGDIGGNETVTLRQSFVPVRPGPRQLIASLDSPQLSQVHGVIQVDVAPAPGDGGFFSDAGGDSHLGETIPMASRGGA
Kind of data set: Inhibition of human transglutaminase 1 using ((benzyloxy)carbonyl)-L-glutaminyl-L-serine peptide substrate assessed as Kinh/Ki ratio by GDH coupled assay. Summed up: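 Recombinant His-tagged human TG1 from E. coli Rosetta 2 pLysS, final ~0.37 μM, in 200 mM MOPS pH 7.2, 5 mM CaCl2, 10 mM α-ketoglutarate, 300 μM NADH, 36 U/mL GDH. Z-Gln-Ser at 20/40 mM. Inhibitors typically at 100/33.3/11.1/3.7 μM (1% DMSO), added after ≥5 min enzyme pre-equilibration. NADH loss read at 340 nm; progress curves fitted to exponential decay, kinh/Ki from irreversible model.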

Data set [3] deals with T3, Coagulation factor XIII A chain (Homo sapiens) (UniProt P00488).
T3 sequence (whole entry): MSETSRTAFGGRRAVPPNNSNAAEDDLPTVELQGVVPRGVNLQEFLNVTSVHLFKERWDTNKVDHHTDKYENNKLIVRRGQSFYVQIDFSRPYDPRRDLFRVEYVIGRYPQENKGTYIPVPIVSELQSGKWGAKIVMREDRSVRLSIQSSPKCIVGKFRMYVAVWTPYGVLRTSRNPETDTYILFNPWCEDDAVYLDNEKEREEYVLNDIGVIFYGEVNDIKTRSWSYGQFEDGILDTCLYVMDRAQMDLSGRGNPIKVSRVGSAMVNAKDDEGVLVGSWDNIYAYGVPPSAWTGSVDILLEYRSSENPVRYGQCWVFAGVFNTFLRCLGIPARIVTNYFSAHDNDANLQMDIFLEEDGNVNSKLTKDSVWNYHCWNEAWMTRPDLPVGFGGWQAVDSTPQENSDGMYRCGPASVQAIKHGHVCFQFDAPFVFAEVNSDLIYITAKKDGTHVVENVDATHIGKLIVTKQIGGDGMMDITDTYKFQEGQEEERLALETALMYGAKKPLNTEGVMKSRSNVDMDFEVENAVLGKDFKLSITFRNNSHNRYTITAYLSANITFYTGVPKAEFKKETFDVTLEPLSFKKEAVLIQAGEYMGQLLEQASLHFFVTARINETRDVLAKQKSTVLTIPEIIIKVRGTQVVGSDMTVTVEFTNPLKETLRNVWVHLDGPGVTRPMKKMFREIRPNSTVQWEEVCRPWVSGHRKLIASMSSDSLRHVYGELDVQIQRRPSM
Kind of data set: Inhibition of human factor 13a using QEQVSPLSLLK peptide substrate assessed as Kinh/Ki ratio by GDH coupled assay.

Data set [4] can be described thus: Plasma concentration in CD-1 mouse at 50 mg/kg, po after 5 mins. The format is ADME, organism-based. Also on record: dose 50 mg/kg, route oral. Summed up:
(§1)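 Male CD-1 mice (6−8 weeks, cohorts of five) fasted ~6 h, then gavaged (10 μL/g) with inhibitor mixtures at 50 mg/kg each compound. Vehicle: 25 mg/mL per compound in 1 M HCl/10% Tween-80/25% ethanol, diluted 5-fold into 0.94% methylcellulose in 250 mM trisodium citrate. Blood sampled at 5, 20 (saphenous) and 60 min (cardiac). Plasma quantified by LC-MS (ESI-QTOF) against standard curves.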

The nature of data set [5]: Plasma concentration in CD-1 mouse at 50 mg/kg, po after 20 mins. The format is ADME, organism-based. Also on record: dose 50 mg/kg, route oral. Summed up:
as §1

As for `O=C(N[C@@H]1C[C@@H](C(=O)NC[C@@H]2CC(Br)=NO2)N(C(=O)OCc2cnc3ccccc3c2)C1)c1cccnc1`, the figures for the Ratio in data set [1], in data set [2] and in data set [3] were 108, 20 and 10.6, respectively.
For `O=C(N[C@@H]1C[C@@H](C(=O)NC[C@@H]2CC(Br)=NO2)N(C(=O)OCc2cnc3ccccc3c2)C1)c1ccc(O)cc1`, in that order: 56.4, 31.3 and 9.4.
Take `O=C(NC[C@@H]1CC(Br)=NO1)[C@@H]1CCCN1C(=O)OCc1cnc2ccccc2c1`: in data set [4], the concentration at 5 min worked out at 2100 ng/mL. Also, the concentration at 20 min in data set [5] amounted to 1200 ng/mL. The Ratio in data set [1] amounted to 16.9; in data set [2], 13.2; in data set [3], 8.3.
As for `O=C(NC[C@@H]1CC(Br)=NO1)[C@@H]1C[C@@H](c2ccc(O)cc2)CN1C(=O)OCc1cnc2ccccc2c1`, the Ratio in data set [1] was 91.1; in data set [2] it was 90.7; in data set [3], 38.7.
For `O=C(NC[C@@H]1CC(Br)=NO1)[C@@H]1C[C@@H](c2ccccc2)CN1C(=O)OCc1cnc2ccccc2c1`, in that order: 48.6, 66.3 and 25.4.
Regarding `O=C(NC[C@@H]1CC(Br)=NO1)[C@@H]1C[C@@H](O)CN1C(=O)OCc1cnc2ccccc2c1`, the Ratio came out at 12.5 in data set [1], 4.8 in data set [2] and 11.1 in data set [3].
The like results for `O=C(NC[C@@H]1CC(Br)=NO1)[C@@H]1C[C@@H](OCc2ccccc2)CN1C(=O)OCc1cnc2ccccc2c1` were, in that order, 13.8, 5.8 and 15.5.
Consider `O=C(NC[C@@H]1CC(Br)=NO1)[C@@H]1C[C@H](F)CN1C(=O)OCc1cnc2ccccc2c1`, for which the concentration at 5 min in data set [4] worked out at 2900 ng/mL. The compound also came in with a concentration at 20 min in data set [5] of 2100 ng/mL. For the same compound, the results for the Ratio in data set [1], in data set [2] and in data set [3] were 13.4, 6 and 7, respectively.
